Columns and labels:
[1] = system: CCRF-CEM; experiment: Ratio of IC50 for Taxol-resistant human CCRF-CEM cells to IC50 for human CCRF-CEM cells
[2] = system: CCRF-CEM; experiment: Cytotoxicity against Taxol-resistant human CCRF-CEM cells after 72 hrs by XTT assay; type: functional, cell-based
In short: (§1)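 Leukemic CCRF-CEM and its Taxol- and vinblastine-resistant sublines exposed 72 h to six or seven drug concentrations. XTT with phenazine methosulfate added for 6 h at 37 °C; absorbance read at 450 and 630 nm. IC50 obtained from dose-effect data by the median-effect principle.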

[3] = system: CCRF-CEM; experiment: Cytotoxicity against vinblastine-resistant human CCRF-CEM cells after 72 hrs by XTT assay; type: functional, cell-based
In short: as §1

[4] = system: CCRF-CEM; experiment: Cytotoxicity against human CCRF-CEM cells after 72 hrs by XTT assay; type: functional, cell-based
In short: as §1

[5] = system: HCT-116; experiment: Cytotoxicity against human HCT116 cells after 72 hrs by SRB assay; type: functional, cell-based; conditions: HCT-116, 72 h
In short: (§2)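 MX-1 breast and HCT-116 colon carcinoma cells exposed 72 h to six or seven drug concentrations. Growth measured by SRB assay with microplate absorbance. IC50 obtained from dose-effect data by the median-effect principle.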

[6] = system: MX1; experiment: Cytotoxicity against human MX1 cells after 72 hrs by SRB assay; type: functional, cell-based; conditions: MX1, 72 h
In short: as §2

[7] = Cytotoxicity against human U87 cells after 72 hrs by Alamar blue assay; type: functional, cell-based, U-87MG ATCC; conditions: U-87 MG
In short: (§3)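 H1299, PC3, OECM1 and U87 cells exposed 72 h to six or seven drug concentrations. Alamar blue added for 6 h at 37 °C; absorbance read at 570 and 600 nm. IC50 obtained from dose-effect data by the median-effect principle.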

[8] = Cytotoxicity against human H1299 cells after 72 hrs by Alamar blue assay; type: functional, cell-based; conditions: NCI-H1299, 72 h
In short: as §3

[9] = system: PC-3; experiment: Cytotoxicity against human PC3 cells after 72 hrs by Alamar blue assay; type: functional, cell-based; conditions: PC-3, 72 h
In short: as §3

[10] = Cytotoxicity against human OECM1 cells after 72 hrs by Alamar blue assay; type: functional, cell-based; conditions: OECM1, 72 h
In short: as §3

CC(C)NC(=O)OCc1c(COC(=O)NC(C)C)c(-c2ccc(F)c(F)c2)n2c1Cc1ccccc1C2
Ratio IC50 [1]: 0.58
IC50 [2]: 780 nM
IC50 [3]: 610 nM
IC50 [4]: 1330 nM

CNC(=O)OCc1c(COC(=O)NC)c(-c2ccc(Cl)cc2)n2c1Cc1ccccc1C2
Ratio IC50 [1]: 1.18
IC50 [2]: 220 nM
IC50 [5]: 40 nM
IC50 [3]: 160 nM
IC50 [4]: 190 nM
IC50 [6]: 1180 nM

Cc1c(COC(=O)NC(C)C)c(COC(=O)NC(C)C)c2n1Cc1ccccc1C2
IC50 [7]: 26600 nM
Ratio IC50 [1]: 0.84
IC50 [2]: 230 nM
IC50 [5]: 1380 nM
IC50 [8]: 9770 nM
IC50 [3]: 140 nM
IC50 [4]: 270 nM
IC50 [6]: 1280 nM
IC50 [9]: 16900 nM
IC50 [10]: 11800 nM

CCNC(=O)OCc1c(COC(=O)NCC)c(-c2ccc(Cl)cc2)n2c1Cc1ccccc1C2
IC50 [7]: 33600 nM
Ratio IC50 [1]: 0.59
IC50 [2]: 350 nM
IC50 [5]: 620 nM
IC50 [8]: 37200 nM
IC50 [3]: 570 nM
IC50 [4]: 590 nM
IC50 [6]: 1690 nM
IC50 [9]: 11000 nM
IC50 [10]: 25300 nM

CCc1c(COC(=O)NC(C)C)c(COC(=O)NC(C)C)c2n1Cc1ccccc1C2
Ratio IC50 [1]: 0.56
IC50 [2]: 320 nM
IC50 [3]: 180 nM
IC50 [4]: 570 nM

COc1ccc(-c2c(CO)c(CO)c3n2Cc2ccccc2C3)cc1OC
Ratio IC50 [1]: 0.69
IC50 [2]: 760 nM
IC50 [3]: 620 nM
IC50 [4]: 1100 nM

COc1cc(-c2c(CO)c(CO)c3n2Cc2ccccc2C3)cc(OC)c1OC
Ratio IC50 [1]: 1.45
IC50 [2]: 2880 nM
IC50 [3]: 2780 nM
IC50 [4]: 1970 nM

CC(C)NC(=O)OCc1c(COC(=O)NC(C)C)c(-c2ccccc2)n2c1Cc1ccccc1C2
Ratio IC50 [1]: 0.5
IC50 [2]: 230 nM
IC50 [3]: 250 nM
IC50 [4]: 450 nM

CCc1c(CO)c(CO)c2n1Cc1ccccc1C2
Ratio IC50 [1]: 1.15
IC50 [2]: 210 nM
IC50 [3]: 190 nM
IC50 [4]: 180 nM

CC(=O)O[C@H]1C(=O)[C@@]2(C)[C@H]([C@H](OC(=O)c3ccccc3)[C@]3(O)C[C@H](OC(=O)[C@H](O)[C@@H](NC(=O)c4ccccc4)c4ccccc4)C(C)=C1C3(C)C)[C@]1(OC(C)=O)CO[C@@H]1C[C@@H]2O [PACLITAXEL]
Ratio IC50 [1]: 330

CC(C)NC(=O)OCc1c(COC(=O)NC(C)C)c(-c2ccc(Cl)cc2)n2c1Cc1ccccc1C2
IC50 [7]: 22700 nM
Ratio IC50 [1]: 1.16
IC50 [2]: 630 nM
IC50 [5]: 690 nM
IC50 [8]: 25200 nM
IC50 [3]: 570 nM
IC50 [4]: 540 nM
IC50 [6]: 1700 nM
IC50 [9]: 9970 nM
IC50 [10]: 26100 nM

CC[C@]1(O)C[C@@H]2CN(CCc3c([nH]c4ccccc34)[C@@](C(=O)OC)(c3cc4c(cc3OC)N(C)[C@H]3[C@@](O)(C(=O)OC)[C@H](OC(C)=O)[C@]5(CC)C=CCN6CC[C@]43[C@@H]65)C2)C1 [VINBLASTINE]
Ratio IC50 [1]: 106.2

CNC(=O)OCc1c(COC(=O)NC)c2n(c1C)Cc1ccccc1C2
Ratio IC50 [1]: 0.86
IC50 [2]: 110 nM
IC50 [5]: 1170 nM
IC50 [3]: 80 nM
IC50 [4]: 130 nM
IC50 [6]: 1680 nM

OCc1c(CO)c(-c2ccc(Cl)c(Cl)c2)n2c1Cc1ccccc1C2
Ratio IC50 [1]: 0.57
IC50 [2]: 4820 nM
IC50 [3]: 6420 nM
IC50 [4]: 8440 nM

COc1cc(-c2c(COC(=O)NC(C)C)c(COC(=O)NC(C)C)c3n2Cc2ccccc2C3)cc(OC)c1OC
Ratio IC50 [1]: 1.35
IC50 [2]: 1200 nM
IC50 [3]: 1420 nM
IC50 [4]: 890 nM

CNC(=O)OCc1c(COC(=O)NC)c(-c2ccc(OC)cc2)n2c1Cc1ccccc1C2
Ratio IC50 [1]: 0.72
IC50 [2]: 130 nM
IC50 [5]: 1070 nM
IC50 [3]: 90 nM
IC50 [4]: 180 nM
IC50 [6]: 1330 nM

OCc1c(CO)c(-c2ccc(Cl)cc2)n2c1Cc1ccccc1C2
IC50 [7]: 26700 nM
Ratio IC50 [1]: 1.28
IC50 [2]: 770 nM
IC50 [5]: 3060 nM
IC50 [8]: 24700 nM
IC50 [3]: 720 nM
IC50 [4]: 600 nM
IC50 [6]: 3280 nM
IC50 [9]: 9850 nM
IC50 [10]: 12000 nM

CC(C)NC(=O)OCc1c(COC(=O)NC(C)C)c(-c2ccc(Cl)c(Cl)c2)n2c1Cc1ccccc1C2
Ratio IC50 [1]: 0.69
IC50 [2]: 2470 nM
IC50 [3]: 1350 nM
IC50 [4]: 3550 nM

CCNC(=O)OCc1c(COC(=O)NCC)c(-c2ccccc2)n2c1Cc1ccccc1C2
Ratio IC50 [1]: 1.01
IC50 [2]: 260 nM
IC50 [3]: 230 nM
IC50 [4]: 260 nM

CC(C)NC(=O)OCc1c(COC(=O)NC(C)C)c(-c2ccc(F)cc2)n2c1Cc1ccccc1C2
IC50 [7]: 36900 nM
Ratio IC50 [1]: 0.3
IC50 [2]: 230 nM
IC50 [5]: 630 nM
IC50 [8]: 8130 nM
IC50 [3]: 230 nM
IC50 [4]: 760 nM
IC50 [6]: 1170 nM
IC50 [9]: 12300 nM
IC50 [10]: 11000 nM

OCc1c(CO)c(-c2ccc(F)cc2)n2c1Cc1ccccc1C2
IC50 [7]: 23200 nM
Ratio IC50 [1]: 1.72
IC50 [2]: 880 nM
IC50 [5]: 2460 nM
IC50 [8]: 8760 nM
IC50 [3]: 490 nM
IC50 [4]: 510 nM
IC50 [6]: 4010 nM
IC50 [9]: 5930 nM
IC50 [10]: 6990 nM

OCc1c(CO)c(-c2ccccc2)n2c1Cc1ccccc1C2
Ratio IC50 [1]: 0.99
IC50 [2]: 500 nM
IC50 [3]: 290 nM
IC50 [4]: 510 nM

CCNC(=O)OCc1c(COC(=O)NCC)c(-c2ccc(OC)c(OC)c2)n2c1Cc1ccccc1C2
Ratio IC50 [1]: 0.75
IC50 [2]: 810 nM
IC50 [3]: 650 nM
IC50 [4]: 1070 nM

CCNC(=O)OCc1c(COC(=O)NCC)c(-c2cc(OC)c(OC)c(OC)c2)n2c1Cc1ccccc1C2
Ratio IC50 [1]: 1.52
IC50 [2]: 2140 nM
IC50 [3]: 3130 nM
IC50 [4]: 1410 nM

CCNC(=O)OCc1c(COC(=O)NCC)c(-c2ccc(F)c(F)c2)n2c1Cc1ccccc1C2
Ratio IC50 [1]: 0.6
IC50 [2]: 1250 nM
IC50 [3]: 670 nM
IC50 [4]: 2080 nM

COc1ccc(-c2c(COC(=O)NC(C)C)c(COC(=O)NC(C)C)c3n2Cc2ccccc2C3)cc1OC
Ratio IC50 [1]: 0.46
IC50 [2]: 600 nM
IC50 [3]: 770 nM
IC50 [4]: 1290 nM

CCNC(=O)OCc1c(COC(=O)NCC)c(-c2ccc(Cl)c(Cl)c2)n2c1Cc1ccccc1C2
Ratio IC50 [1]: 0.38
IC50 [2]: 900 nM
IC50 [3]: 1190 nM
IC50 [4]: 2370 nM

OCc1c(CO)c(-c2ccc(F)c(F)c2)n2c1Cc1ccccc1C2
Ratio IC50 [1]: 1.11
IC50 [2]: 1260 nM
IC50 [5]: 3210 nM
IC50 [3]: 950 nM
IC50 [4]: 1140 nM
IC50 [6]: 6990 nM

CNC(=O)OCc1c(COC(=O)NC)c(-c2ccc(F)c(F)c2)n2c1Cc1ccccc1C2
Ratio IC50 [1]: 0.91
IC50 [2]: 450 nM
IC50 [5]: 360 nM
IC50 [3]: 470 nM
IC50 [4]: 490 nM
IC50 [6]: 2730 nM

CCNC(=O)OCc1c(COC(=O)NCC)c2n(c1CC)Cc1ccccc1C2
Ratio IC50 [1]: 0.48
IC50 [2]: 210 nM
IC50 [3]: 240 nM
IC50 [4]: 440 nM

— ChEMBL document CHEMBL1641600, “Novel bifunctional alkylating agents, 5,10-dihydropyrrolo[1,2-b]isoquinoline derivatives, synthesis and biological activity” (Bioorg Med Chem, 2011)
